Bioassay records as filed in PubChem.
Platelet DG rel = inhibitors of platelet dense granule secretion, primary screen, cell-based, MLPCN, human platelets | human platelet-rich plasma, SFLLRN dense granule ATP release, luminescence | inhibition, %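 (compounds screened at 7.5 µM in platelet-rich plasma)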 | 300,000 compounds, 0.22% hits | AID 1663, 2009;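 active means mean replicate score, as percent of positive control, at or above 50; inconclusive means mean below 50 but at least one replicate at or above 50; inactive means mean and every replicate below 50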
SENP1 inh = human SENP1 catalytic domain inhibitors, primary screen, biochemical, FRET, uHTS; 360,000 compounds, 0.21% hits; Sentrin-specific protease 1 (Homo sapiens), Q9P0U3; inhibition, % at 10 µM; AID 624204, 2012; recombinant SENP1 catalytic domain, CyPet-SUMO1-YPet FRET cleavage;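 active means inhibition at least 30% at 10 µM, raw YFP signal under a set limit, fluorescence ratio 0.5 to 1.5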
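Material – human SENP1 catalytic domain · Input – SENP1 enzyme, 20 pM final · Compound dosing – single concentration of 10 µM compound, 0.5% DMSO final · Timing – enzyme reaction for 50 min at room temperature, dark · Measured by – FRET fluorescence in CFP and YFP emission channels · Control set – no-enzyme wells low, DMSO-plus-enzyme wells high control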
SENP8 block-1 = SENP8 protease inhibitors, primary screen, biochemical, luminescence. inhibition, % at 10 µM. purified SENP8, Z-RLRGG-aminoluciferin cleavage. 330,000 compounds, 1.2% hits. Sentrin-specific protease 8 (Homo sapiens), Q96LD8; in the data active means inhibition above about 50%
SENP7 block = SENP7 protease inhibitors, primary screen, biochemical, luminescence, uHTS | inhibition, % at 5 µM | Sentrin-specific protease 7 (Homo sapiens), Q9BQF6 | recombinant SENP7, Z-RLRGG-aminoluciferin luminescence, 40 min | 330,000 compounds, 1.5% hits;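 active means inhibition above about 50% at the single test dose, limit read from the data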
SENP6 inh = SENP6 protease inhibitors, primary screen, biochemical, luminescence, uHTS; Sentrin-specific protease 6 (Homo sapiens), Q9GZR1; Recombinant SENP6 catalytic domain, aminoluciferin luminescence; inhibition, % at 10 µM; 330,000 compounds, 1.8% hits; AID 2599, 2010;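 active means inhibition above about 50% at the single tested dose, limit read from the data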
Target sequence (Q9GZR1 628-1112 limits assumed): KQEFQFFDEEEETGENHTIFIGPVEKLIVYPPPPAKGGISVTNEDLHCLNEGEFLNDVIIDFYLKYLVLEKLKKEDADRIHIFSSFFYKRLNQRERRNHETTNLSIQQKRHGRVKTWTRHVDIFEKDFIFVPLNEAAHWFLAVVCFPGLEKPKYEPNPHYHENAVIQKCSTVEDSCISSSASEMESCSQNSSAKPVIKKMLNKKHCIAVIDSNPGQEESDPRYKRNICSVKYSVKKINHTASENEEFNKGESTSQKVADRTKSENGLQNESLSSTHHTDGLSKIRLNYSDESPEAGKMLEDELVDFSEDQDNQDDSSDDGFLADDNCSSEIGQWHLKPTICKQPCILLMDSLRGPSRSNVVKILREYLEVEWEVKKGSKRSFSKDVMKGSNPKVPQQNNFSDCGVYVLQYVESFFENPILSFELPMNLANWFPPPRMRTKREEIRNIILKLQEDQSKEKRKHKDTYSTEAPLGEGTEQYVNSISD
SENP8 block-2 = human SENP8 protease inhibitors, primary screen, biochemical, fluorescence, Nedd8 protein substrate, uHTS; recombinant SENP8; inhibition, % at 20 µM; Sentrin-specific protease 8 (Homo sapiens), Q96LD8; AID 602440, 2012; 360,000 compounds, 0.64% hits; in the data active means inhibition mostly above about 40%, no sharp cut-off; inactive means mostly below about 27%
SENP8 confirm = SENP8 protease inhibitors, retest, confirmation, biochemical, luminescence, single concentration. shares compounds with SENP7 block. Recombinant SENP8, Z-RLRGG-aminoluciferin luminescence, 60 min. inhibition, % at 12.5 µM. 6,200 compounds, 40% hits. AID 488912, 2010;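 active means mean inhibition across replicates above about 50%, limit read from the data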
SENP6 conf = SENP6 protease inhibitors, confirmation, biochemical, luminescence, single concentration. 6,200 compounds, 58% hits. AID 488915, 2010. shares compounds with SENP7 block. recombinant SENP6, Z-RLRGG-aminoluciferin luminescence. inhibition, % at 12.5 µM
SENP7 conf = SENP7 protease inhibitors, retest, confirmation, biochemical, luminescence, single concentration; shares compounds with SENP7 block; recombinant SENP7, Z-RLRGG-aminoluciferin luminescence, 40 min; inhibition, % at 12.5 µM; 6,200 compounds, 69% hits; AID 488917, 2010
Casp3 SENP sel = caspase-3 protease inhibitors, confirmation, selectivity assay for SENP inhibitor project, biochemical, single concentration; shares compounds with SENP7 block; purified caspase-3, Z-DEVD-aminoluciferin luminescence, 60 min; inhibition, % at 12.5 µM; 6,200 compounds, 60% hits;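 active means mean inhibition above about 50%, limit read from the data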
Luc interf = interferes with luciferase luminescence in SENP counter-screen | AID 488919 | 6,200 compounds, 39% hits | inhibition, % at 12.5 µM | Pre-incubated SENP8/Z-RLRGG-aminoluciferin, luciferase luminescence interference | shares compounds with SENP7 block;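 active means mean inhibition above about 50% when retested at one dose, limit read from the data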
A number is an active result; 0 = inactive; ? = inconclusive; - = no result given. Only some compounds are listed: those with a hit (about 2.6% of all), similar ones and a draw of the others.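 How the source made its calls, unless noted: active means mean inhibition above about 50% in the one-dose retest (limit read from the data); inactive means the rest.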

SMILES | Platelet DG rel | SENP1 inh | SENP8 block-1 | SENP7 block | SENP6 inh | SENP8 block-2 | SENP8 confirm | SENP6 conf | SENP7 conf | Casp3 SENP sel | Luc interf
Cc1nc(NC(=O)c2ccccc2)sc1-c1csc(Nc2ccc(Cl)cc2)n1 | 0 | - | 0 | 0 | 50.9 | - | - | - | - | - | -
Cc1cc(C(=O)Nc2nc3c(s2)CCCC3)cs1 | 0 | 0 | 67 | 86 | 84 | 0 | 0 | 75 | 98 | 84 | 0
COc1ccc(C(=O)Nc2cc(-c3ccc(C)cc3)no2)cc1 | 0 | 0 | 0 | 0 | 0 | 0 | - | - | - | - | -
CCN(CC)CCNC(=O)c1cc([N+](=O)[O-])c(N(C)C)cc1OC | 0 | 0 | 0 | 0 | 0 | 0 | - | - | - | - | -
COc1ccc2nc(NC(=O)c3ccccc3O)sc2c1 | 0 | 0 | 85.5 | 81.9 | 84.5 | 0 | 0 | 0 | 69.7 | 59.5 | 0
Cc1ccccc1-c1nnc(-c2cccs2)o1 | 0 | 0 | 55 | 55 | 82 | 0 | - | - | - | - | -
CC(=O)Nc1ccc(C(=O)COC(=O)C2CCCCC2)c(F)c1 | - | 0 | 56.7 | 57.8 | 77.8 | 0 | 0 | 0 | 80.0 | 0 | 0
O=C(NCc1ccccc1F)c1ccc2c(c1)OCO2 | 0 | 0 | 0 | 0 | 0 | 0 | - | - | - | - | -
N=c1oc2ccc(Br)cc2cc1C(=O)NCc1ccccc1 | 0 | 0 | 0 | 0 | 0 | 0 | - | - | - | - | -
CC(C)(C)OC(=O)N(CCc1ccccc1)Cc1cccc(OCc2cccc(NC(=O)C3CC3)c2)c1 | - | 0 | - | - | - | 0 | - | - | - | - | -
CN1CCN(C(=O)OC2CC3CC2[C@H]2CCCCN2C3=O)CC1 (stereo partly drawn) | - | 0 | - | - | - | 0 | - | - | - | - | -
O=C(Nc1ccccc1)Nc1ccc2snnc2c1 | 0 | 0 | 0 | 61.7 | 61.7 | 0 | 56.4 | 53.7 | 76.6 | 0 | 63.3
COc1cccc(CC(=O)N(CCC2=CCCCC2)c2c(N)n(Cc3ccccc3)c(=O)[nH]c2=O)c1 | 0 | 0 | 0 | 0 | 0 | 0 | - | - | - | - | -
Cc1ccc(Cl)cc1NC(=O)c1cc(NC(=O)C2CCCCC2C(=O)O)ccc1N1CCOCC1 (stereo not drawn) | 0 | 0 | 0 | 0 | 0 | 0 | - | - | - | - | -
Cc1ccccc1CC(=O)Nc1ccc(C(=O)N2CCCC2)cc1 | 0 | 0 | 0 | 55 | 0 | 0 | 0 | 0 | 69 | 78 | 53
CCOCCCNC(=O)c1ccc(-n2c(=S)[nH]c3ccccc3c2=O)cc1 | 0 | 0 | 0 | 0 | 0 | 0 | - | - | - | - | -
COc1ccc(C(=O)Nc2cccc(C)c2)cc1 | 56 | 0 | 78 | 90 | 92 | 0 | 84 | 86 | 99 | 92 | 85
